According to PubChem BioAssay AID540312 (Sanford-Burnham Center for Chemical Genomics, 2011):
The source made the active and inactive calls.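 The calls were made as follows: active = mean EC50 of 20 µM or lower; inactive = the rest.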

molecular target: CHO-CHOP luciferase reporter, UPR activation, luminescence; assay: CHOP luciferase reporter activation – CHO-CHOP cells, luminescence, SAR follow-up (AID 540312)
Method in brief: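 Assay system – CHO-CHOP luciferase reporter cell line · Dosing – compound dose-response series, final DMSO at most 1% · Buffer or medium – F12 medium, 10% FBS · Detection – Steady-Glo luminescence · Schedule – 16–18 h cell rest, then 6 h compound treatment, 37 °C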

| SMILES | EC50 |
| --- | --- |
| O=C(Nc1ccc(S(=O)(=O)N2CCOCC2)cc1)c1cccs1 | > 80 µM (inactive) |
| O=C(Nc1nc2c(F)cc(F)cc2s1)c1ccccn1 | 7.22 µM |
| O=C(Nc1ccc(S(=O)(=O)N2CCCC2)cc1)c1ccc([N+](=O)[O-])o1 | 0.742 µM |
| O=C(Nc1nc2ccccc2s1)c1ccncc1 | > 80 µM (inactive) |
| O=C(Nc1cccc(S(=O)(=O)N2CCOCC2)c1)c1ccco1 | > 80 µM (inactive) |
| O=C(Nc1ccc(S(=O)(=O)C2CCCCC2)cc1)c1ccc([N+](=O)[O-])o1 | 0.676 µM |
| O=C(Nc1ccc(C(=O)N2CCOCC2)cc1)c1ccco1 | > 80 µM (inactive) |
| O=C(Nc1ccc(S(=O)(=O)N2CCNCC2)cc1)c1ccc([N+](=O)[O-])o1 | inactive |
| Cc1cc(C)c2nc(NC(=O)c3ccccn3)sc2c1 | 7.56 µM |
| Cc1ccc(C(=O)Nc2ccc(S(=O)(=O)N3CCOCC3)cc2)o1 | > 80 µM (inactive) |
| Fc1cc(F)c2nc(NCc3ccccn3)sc2c1 | > 80 µM (inactive) |
| O=C(Nc1nc2ccccc2s1)c1ccccn1 | > 80 µM (inactive) |
| O=C(Nc1nc2ccc(F)cc2s1)c1ccccn1 | 12.6 µM |
| O=C(Nc1ccc(S(=O)(=O)N2CCOCC2)cc1)c1ccccc1 | > 80 µM (inactive) |
| O=C(Nc1nc2c(Cl)cc(Cl)cc2s1)c1ccccn1 | 10.6 µM |
| O=C(Nc1nc2c(F)cccc2s1)c1ccccn1 | 5.83 µM |

| SMILES | EC50 |
| --- | --- |
| O=C(Nc1ccc(S(=O)(=O)N2CCOCC2)cc1)c1ccc([N+](=O)[O-])s1 | 13.5 µM |
| CC1CCN(S(=O)(=O)c2ccc(NC(=O)c3ccc([N+](=O)[O-])o3)cc2)CC1 | 0.541 µM |
| O=C(Nc1ccc(S(=O)(=O)c2ccccc2)cc1)c1ccc([N+](=O)[O-])o1 | 1.09 µM |
| O=C(Nc1nc2c(F)cc(F)cc2s1)c1cccnc1 | > 80 µM (inactive) |
| O=C(Nc1ccc(S(=O)(=O)N2CCC(O)CC2)cc1)c1ccc([N+](=O)[O-])o1 | 2.02 µM |
| CC1CN(S(=O)(=O)c2ccc(NC(=O)c3ccco3)cc2)CC(C)O1 (stereo unspecified) | > 80 µM (inactive) |
| CC1(C)CCN(S(=O)(=O)c2ccc(NC(=O)c3ccc([N+](=O)[O-])o3)cc2)CC1 | 0.494 µM |
| O=C(Nc1nc2c(F)cc(F)cc2s1)c1ccncc1 | > 80 µM (inactive) |
| O=C(Nc1ccc(S(=O)(=O)N2CCOCC2)cc1)c1ccc([N+](=O)[O-])cc1 | > 80 µM (inactive) |
| O=C(Nc1ccc(S(=O)(=O)N2CCOCC2)cc1)c1ccc(Br)o1 | > 80 µM (inactive) |
| O=C(Nc1nc2ccccc2s1)c1cccnc1 | > 80 µM (inactive) |
| O=C(Nc1ccc(S(=O)(=O)N2CCOCC2)cc1)c1ccco1 | > 80 µM (inactive) |
| O=C(Nc1nc2c(F)cc(F)cc2s1)c1ccccc1 | > 80 µM (inactive) |
| O=C(Nc1ccc(S(=O)(=O)N2CCCCC2)cc1)c1ccc([N+](=O)[O-])o1 | 1.75 µM |
| O=C(Nc1ccc(S(=O)(=O)N2CCOCC2)cc1)c1ccc([N+](=O)[O-])o1 | 2.28 µM |
